T cruzi inh: T. cruzi replication inhibition | T. cruzi beta-gal in NIH3T3, luminescence, 90 h | inhibition, % (test concentration not listed) | 1.4% of 300,000 active | AID 1885;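 active means mean inhibition across valid replicates above about 55%, limit read from the data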;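 further: signal also drops with host cell toxicity which is not excluded here; 0% = plate median of DMSO wells and 100% = zero luminescence signal; higher percent means less beta-gal luminescence so fewer parasites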
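Assay system: NIH/3T3 host cells with β-galactosidase reporter T. cruzi; input: 5,000 host fibroblasts per well; compound: single 50 nL compound addition per well in DMSO; timing: ≥90 h infection period, 3 h prior cell attachment; measured by: GalScreen β-gal luminescence, detergent lysis, 60 min; evaluation: percent inhibition of parasite-derived β-gal signal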
CHT allo act: allosteric activators of human choline transporter CHT. Q9GZV3. CHT-expressing cells, membrane potential dye, choline EC20; hits give high values; LV-AA mutant CHT in HEK293 cells. B-score at 10 µM. 0.49% of 310,000 active;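 active means initial fluorescence not abnormally high and integrated response B-score, plate-corrected, over 3 SD above library mean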
Target sequence (Q9GZV3 whole entry, looked up): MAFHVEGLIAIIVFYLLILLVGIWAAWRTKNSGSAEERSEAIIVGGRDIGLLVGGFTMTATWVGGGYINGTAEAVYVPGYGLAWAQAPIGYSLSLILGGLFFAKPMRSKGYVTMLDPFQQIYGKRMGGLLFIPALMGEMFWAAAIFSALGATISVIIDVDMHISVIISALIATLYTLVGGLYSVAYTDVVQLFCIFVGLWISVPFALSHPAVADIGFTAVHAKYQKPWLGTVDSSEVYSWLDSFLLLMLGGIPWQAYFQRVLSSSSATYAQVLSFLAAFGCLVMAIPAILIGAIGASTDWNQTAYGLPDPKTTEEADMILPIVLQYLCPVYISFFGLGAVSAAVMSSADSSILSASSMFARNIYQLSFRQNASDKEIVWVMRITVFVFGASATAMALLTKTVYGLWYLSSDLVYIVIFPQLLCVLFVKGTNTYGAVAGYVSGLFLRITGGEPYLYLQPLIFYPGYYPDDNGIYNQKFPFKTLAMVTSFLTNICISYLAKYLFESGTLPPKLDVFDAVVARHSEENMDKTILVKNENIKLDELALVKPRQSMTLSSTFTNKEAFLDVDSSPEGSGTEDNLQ
CHT inh: inhibits the human high affinity choline transporter. Q9GZV3. AID 488975. B-score at 10 µM. 0.86% of 310,000 active. CHT-expressing cells, membrane potential dye, choline response; hits give low values;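 active means B-score over 3 SD under the library average, and starting fluorescence ratio not unusually high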;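 further: choline stimulus applied at its EC90 after an EC20 pre-addition; B-score computed on integrated fluorescence ratio after choline addition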
PolyA inh: yeast polyadenylation inhibition | activity score, % at 12 µM | S. cerevisiae SKY197-pL101 polyadenylation reporter, beta-gal luminescence; efflux-impaired pdr1/pdr3 knockout yeast; score 100 = 6 SD above DMSO | 0.02% of 300,000 active;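 active means lowest replicate activity score at least 50, where 100 means six control SD above control mean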;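 further: yeast exposed to compound for 9 h at 30 °C; higher score means more reporter readthrough which indicates perturbed polyadenylation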
CHT inh conf: human CHT inhibition, confirmatory screen. CHT activity remaining % of control (hits give low values), % at 10 µM. 70% of 2,400 active. CHT-expressing cells, choline membrane potential dye; LV-to-AA substituted CHT, HEK293 cells. shares compounds with CHT inh;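 active means choline transporter activity left, mean of duplicates at 10 µM, below buffer-only control mean minus 3 SD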;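 further: depolarization triggered by choline at its EC90 following an EC20 pre-addition; 0% = hemicholinium-3 full block and 100% = buffer-only control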
HEK293 CHT ctr: activity in parental HEK293 cells lacking CHT; 4% of 2,400 active; shares compounds with CHT inh; membrane potential ratio readout (active if shifted either direction beyond buffer ±3SD; no single direction) at 10 µM; AID 493222; membrane potential dye, choline response; active = decrease or increase beyond buffer ±3SD;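 further: parental cells lack the transporter so any hit is non-specific; ratio is peak minus trough fluorescence over baseline after EC90 choline challenge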
Active calls of the source: *; i = inactive; x = no result given. Only some compounds are listed: those with a hit (about 2.6% of all), similar ones and a draw of the others.

SMILES | T cruzi inh | CHT allo act | CHT inh | PolyA inh | CHT inh conf | HEK293 CHT ctr
COc1ccc(CN2CCN(CC=C(C)C)C(CCO)C2)cc1Cn1cccn1 (stereo not given) | 13 | i | -6* | 0 | 64%* | i
CCc1cc(CNC(=O)c2ccc(OC)c(OC3CCN(C(C)C)CC3)c2)on1 | 12 | i | -16* | 22 | 2.2%* | i
O=C(NCCS(=O)(=O)N1CCN(c2cccc(Cl)c2)CC1)C1CCCC1 | 9 | i | i | 2 | x | x
COc1cc(C(=O)OCC2CC(c3ccccc3)=NO2)cc(OC)c1OC (stereo not given) | 2 | i | i | 2 | i | i
Cc1ccc(Nc2nc(CSc3nnc(-c4ccc(F)cc4)n3C)cs2)cc1 | -1 | i | -6* | 2 | 48%* | i
O=C(Nc1ccccc1C(=O)NCCCn1ccnc1)c1ccccc1 | -8 | i | -10* | 7 | 13%* | i
Fc1ccc(-c2csc(-c3ccncc3)n2)cc1 | 32 | i | i | -25 | x | x
Nc1ncc(CCN2CCOCC2)c(-c2ccc(F)cc2)n1 | -15 | i | i | 0 | x | x
CCc1c(C)c(C#N)c2nc3ccccc3n2c1Cl | 30 | x | x | -58 | x | x
O=C(Nc1c(C(=O)N2CCN(c3ccccn3)CC2)oc2ccccc12)c1cccc([N+](=O)[O-])c1 | 14 | i | i | 8 | x | x
N=c1n(Cc2ccccc2)c2ccccc2n1CC(O)COc1ccc(Cl)cc1Cl (stereo not given) | 19 | x | x | x | x | x
Cc1c(NS(=O)(=O)c2ccc3c(c2)OCCO3)cccc1-c1nc2cccnc2s1 | 5 | i | i | 1 | x | x
Cc1ccc(C(=O)Nc2ccc(S(=O)(=O)NC3=NCCCCC3)cc2)c(C)c1 | 1 | i | -5.9* | 21 | 19%* | i
COc1ccc(N2CCN(C(=O)c3cc(-c4cccs4)nc4ccccc34)CC2)cc1 | -8 | i | -6.1* | -3 | i | i
Cc1cccc(OCC(O)Cn2c(=N)n(Cc3ccccc3)c3ccccc32)c1 (stereo not given) | 19 | i | -12* | -6 | 57%* | i
O=C(CSc1nccn1-c1ccc(F)cc1)NCc1ccc(F)cc1 | -8 | i | -5.3* | 0 | 53%* | i
N#CC(C(=O)OC1CCCCC1)c1nc2ccccc2nc1N1CCOCC1 (stereo not given) | 46 | i | i | -23 | x | x
COc1ccc(-n2cccc2/C=C2\C(=N)N3N=C(C(C)C)SC3=NC2=O)cc1 | 0 | i | -6.1* | 5 | i | i
COc1ccc(Cc2nnc(NC(=O)c3ccccc3[N+](=O)[O-])s2)cc1 | -15 | i | -7.1* | 5 | 26%* | i
CC1CN(CC(=O)Nc2ccc(S(N)(=O)=O)cc2)CC(C)O1 (stereo not given) | -15 | i | i | 11 | x | x
Cc1c(N/C(=N/S(=O)(=O)c2ccc(F)cc2)c2ccccc2)c(=O)n(-c2ccccc2)n1C | 6 | i | i | 10 | x | x
NC(=O)c1c(NC(=O)Cn2cnc([N+](=O)[O-])n2)sc2c1CCCC2 | 51 | i | i | 7 | x | x
Cc1ccc(NC(=S)NNc2ccc(C(=O)O)cc2[N+](=O)[O-])cc1C | -5 | i | i | 22 | x | x
CCN1CCN(CCCNC(=O)c2ccc(NC(=O)C3=C(C)OCCS3)cc2)CC1 | -27 | i | i | 1 | x | x
Cc1ccc(C(=O)NCC(=O)NCCCc2ccccc2)cc1 | 0 | i | -5* | 7 | 57%* | i
CCOCCCNS(=O)(=O)c1ccc(NC(=O)c2ccc([N+](=O)[O-])cc2Cl)cc1 | 25 | i | -10* | 17 | -5.7%* | i
O=C(CN1C(=O)NC2NC(=O)NC21)NN=C1CCCC1 (stereo not given) | -1 | i | -20* | 4 | i | i
CCOC(=O)c1[nH]c(C=O)c(C(=O)OCC)c1C | 0 | i | -5.2* | 0 | 69%* | i
O=C(NC1CC1)c1cc2cc3ccccc3nc2s1 | -9 | i | i | -19 | x | x

Source: PubChem BioAssay (several laboratories)
